From ChEMBL document CHEMBL4020814, “Synthesis, Binding Mode, and Antihyperglycemic Activity of Potent and Selective (5-Imidazol-2-yl-4-phenylpyrimidin-2-yl)[2-(2-pyridylamino)ethyl]amine Inhibitors of Glycogen Synthase Kinase 3” (J Med Chem, 2017)

How the values were obtained:
[1] = Oral bioavailability in diabetic ZDF fa/fa rat at 8 mg/kg administered 4.5 and 0.5 hrs prior to oral glucose challenge; assay type: ADME, organism-based; conditions: in vivo
[2] = Half life in diabetic ZDF fa/fa rat at 8 mg/kg administered 4.5 and 0.5 hrs prior to oral glucose challenge; assay type: ADME, organism-based; conditions: in vivo
[3] = Plasma concentration in diabetic db/db mouse at 30 mg/kg administered at 4.5 and 0.5 hrs prior to oral glucose challenge measured 20 mins post second dose
[4] = Inhibition of human GSK3 using biotin-CREB peptide substrate after 1 hr by scintillation counting method
[5] = tested on: Rattus norvegicus; experiment: Antidiabetic activity in diabetic ZDF fa/fa rat assessed as reduction in plasma glucose AUC at 8 mg/kg administered 4.5 and 0.5 hrs prior to oral glucose challenge by oral glucose tolerance test; assay type: functional; design: scale not given: the % may be the effect or the level left
Procedure, shortened: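 Obese 10-week-old ZDF (fa/fa) rats, n = 8/group, fasted overnight, given 8 mg/kg orally at 4.5 and 0.5 h before oral glucose challenge. Efficacy is the percent reduction in plasma glucose AUC versus untreated animals. Formulations were 15% captisol, 1% CMC or water with pH adjusted.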

[6] = Inhibition of GSK3 expressed in CHO-IR cells expressing human insulin receptor assessed as glycogen synthase activation after 30 mins by filter paper assay; assay type: cell-based, Cavia porcellus
[7] = Stability in rat liver microsomes assessed as half life; assay type: ADME, microsome
[8] = Stability in dog liver microsomes assessed as half life; assay type: ADME, Canis lupus familiaris, microsome
[9] = organism: Mus musculus; experiment: Antidiabetic activity in diabetic db/db mouse assessed as time required for improved glucose disposal by oral glucose tolerance test; assay type: functional
Procedure, shortened: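 db/db mice, 6–8 per group, fasted ~6 h (food removed 3 h before prebleed), dosed orally at −4.5 and −0.5 h relative to oral glucose (vehicle 10% captisol). Tail-snip blood glucose was read by glucometer or analyzer; plasma insulin was measured by ELISA.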

[10] = Stability in human liver microsomes assessed as half life; assay type: ADME, microsome
[11] = biological target: Vascular endothelial growth factor receptor 2 (Homo sapiens, UniProt P35968)
Sequence of Vascular endothelial growth factor receptor 2 (P35968 whole entry): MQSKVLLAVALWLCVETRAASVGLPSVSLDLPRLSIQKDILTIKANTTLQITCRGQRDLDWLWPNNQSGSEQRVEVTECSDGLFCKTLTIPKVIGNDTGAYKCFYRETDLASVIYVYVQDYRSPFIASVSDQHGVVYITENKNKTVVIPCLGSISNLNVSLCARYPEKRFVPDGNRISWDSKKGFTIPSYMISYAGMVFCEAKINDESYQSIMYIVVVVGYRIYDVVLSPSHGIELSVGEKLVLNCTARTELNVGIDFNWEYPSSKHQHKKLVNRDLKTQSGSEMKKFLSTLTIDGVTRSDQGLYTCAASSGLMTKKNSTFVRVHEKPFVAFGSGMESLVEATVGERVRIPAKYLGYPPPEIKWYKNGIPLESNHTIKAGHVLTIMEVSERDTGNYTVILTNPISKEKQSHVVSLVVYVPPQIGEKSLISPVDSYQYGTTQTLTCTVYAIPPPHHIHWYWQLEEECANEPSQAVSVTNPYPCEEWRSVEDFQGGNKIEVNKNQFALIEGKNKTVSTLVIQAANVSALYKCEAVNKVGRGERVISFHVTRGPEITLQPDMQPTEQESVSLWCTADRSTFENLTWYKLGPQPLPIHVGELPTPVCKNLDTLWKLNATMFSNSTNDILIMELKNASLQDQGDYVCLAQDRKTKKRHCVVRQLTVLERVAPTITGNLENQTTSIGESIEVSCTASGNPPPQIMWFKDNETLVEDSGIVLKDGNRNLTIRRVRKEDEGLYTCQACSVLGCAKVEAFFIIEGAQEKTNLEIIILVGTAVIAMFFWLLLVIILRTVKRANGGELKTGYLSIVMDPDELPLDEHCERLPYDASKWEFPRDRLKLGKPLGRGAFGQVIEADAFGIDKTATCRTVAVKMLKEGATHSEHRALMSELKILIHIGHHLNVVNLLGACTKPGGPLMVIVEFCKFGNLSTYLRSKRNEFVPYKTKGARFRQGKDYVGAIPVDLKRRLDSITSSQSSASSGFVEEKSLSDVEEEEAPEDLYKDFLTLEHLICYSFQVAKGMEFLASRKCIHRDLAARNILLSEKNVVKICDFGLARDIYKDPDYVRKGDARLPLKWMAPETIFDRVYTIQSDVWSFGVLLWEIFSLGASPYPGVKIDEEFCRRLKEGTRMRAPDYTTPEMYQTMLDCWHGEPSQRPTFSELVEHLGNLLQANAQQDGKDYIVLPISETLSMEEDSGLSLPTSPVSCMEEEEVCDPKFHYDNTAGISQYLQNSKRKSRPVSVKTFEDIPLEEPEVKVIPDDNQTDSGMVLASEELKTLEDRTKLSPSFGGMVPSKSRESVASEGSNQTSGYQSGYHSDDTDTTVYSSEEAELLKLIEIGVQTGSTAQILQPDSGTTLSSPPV

[12] = biological target: Vascular endothelial growth factor receptor 1 (Homo sapiens, UniProt P17948)
[13] = biological target: Angiopoietin-1 receptor (Homo sapiens, UniProt Q02763)
[14] = biological target: Fibroblast growth factor receptor 1 (Homo sapiens, UniProt P11362)
Sequence of Fibroblast growth factor receptor 1 (P11362 whole entry): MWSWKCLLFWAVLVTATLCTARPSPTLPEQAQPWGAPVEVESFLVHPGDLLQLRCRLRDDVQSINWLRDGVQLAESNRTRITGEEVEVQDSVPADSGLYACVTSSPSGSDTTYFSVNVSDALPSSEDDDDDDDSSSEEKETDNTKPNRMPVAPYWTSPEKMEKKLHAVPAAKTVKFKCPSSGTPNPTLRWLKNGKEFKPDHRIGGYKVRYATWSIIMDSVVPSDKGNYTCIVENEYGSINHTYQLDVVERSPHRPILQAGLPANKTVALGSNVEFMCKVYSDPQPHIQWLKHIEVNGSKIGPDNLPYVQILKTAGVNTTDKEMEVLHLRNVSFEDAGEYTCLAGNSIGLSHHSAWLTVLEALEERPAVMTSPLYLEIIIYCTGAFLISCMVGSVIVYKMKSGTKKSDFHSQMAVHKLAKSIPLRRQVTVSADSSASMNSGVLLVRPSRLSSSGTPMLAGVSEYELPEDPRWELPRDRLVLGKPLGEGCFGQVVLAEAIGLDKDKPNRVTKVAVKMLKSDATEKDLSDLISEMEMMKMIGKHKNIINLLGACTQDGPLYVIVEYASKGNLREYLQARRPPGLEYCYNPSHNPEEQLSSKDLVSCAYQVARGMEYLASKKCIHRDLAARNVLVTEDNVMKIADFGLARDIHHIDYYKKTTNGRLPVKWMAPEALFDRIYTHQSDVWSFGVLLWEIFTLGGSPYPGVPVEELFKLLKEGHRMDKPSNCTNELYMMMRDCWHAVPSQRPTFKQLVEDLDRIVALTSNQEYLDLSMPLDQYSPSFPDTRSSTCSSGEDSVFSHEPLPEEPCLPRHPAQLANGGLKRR

[15] = biological target: Glycogen synthase kinase-3 alpha (Homo sapiens, UniProt P49840); experiment: Inhibition of human GSK3alpha using biotin-CREB peptide substrate after 1 hr by scintillation counting method
Sequence of Glycogen synthase kinase-3 alpha (P49840 whole entry): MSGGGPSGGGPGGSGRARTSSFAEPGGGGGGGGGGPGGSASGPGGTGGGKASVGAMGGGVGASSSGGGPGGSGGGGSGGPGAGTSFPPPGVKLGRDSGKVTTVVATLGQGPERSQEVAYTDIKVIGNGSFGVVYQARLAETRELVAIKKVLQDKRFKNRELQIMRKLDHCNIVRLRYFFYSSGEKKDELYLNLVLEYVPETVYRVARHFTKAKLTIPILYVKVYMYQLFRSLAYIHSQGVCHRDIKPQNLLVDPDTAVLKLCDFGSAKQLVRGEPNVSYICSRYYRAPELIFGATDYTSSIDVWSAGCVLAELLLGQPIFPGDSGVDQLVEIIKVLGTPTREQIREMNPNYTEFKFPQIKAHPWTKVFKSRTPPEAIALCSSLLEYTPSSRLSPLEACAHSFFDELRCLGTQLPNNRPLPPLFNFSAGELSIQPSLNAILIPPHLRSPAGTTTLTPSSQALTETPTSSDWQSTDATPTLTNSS

[16] = Inhibition of human phosphatidylinositol (PI) 3-kinase using PI as substrate after 1 hr by scintillation counting method
[17] = biological target: Insulin-like growth factor 1 receptor (Homo sapiens, UniProt P08069)
[18] = biological target: T1, Serine/threonine-protein kinase Chk1 (Homo sapiens, UniProt O14757); experiment: Inhibition of human CHK1 using biotin-CDC25 peptide substrate after 1 hr by scintillation counting method
T1 sequence (O14757 whole entry): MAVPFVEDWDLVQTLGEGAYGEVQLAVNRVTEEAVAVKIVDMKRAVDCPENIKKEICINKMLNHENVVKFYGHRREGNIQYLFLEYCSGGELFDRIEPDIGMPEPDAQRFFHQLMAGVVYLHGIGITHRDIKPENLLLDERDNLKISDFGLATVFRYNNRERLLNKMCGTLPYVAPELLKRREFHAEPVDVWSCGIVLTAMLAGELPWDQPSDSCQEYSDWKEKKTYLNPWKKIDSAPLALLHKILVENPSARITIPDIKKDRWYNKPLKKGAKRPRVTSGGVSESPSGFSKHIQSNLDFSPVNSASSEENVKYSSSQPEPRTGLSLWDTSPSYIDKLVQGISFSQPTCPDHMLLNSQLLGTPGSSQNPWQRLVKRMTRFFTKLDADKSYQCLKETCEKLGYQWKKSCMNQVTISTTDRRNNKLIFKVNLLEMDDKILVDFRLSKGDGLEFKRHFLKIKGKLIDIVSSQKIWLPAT

[19] = Inhibition of GSK3 in Sprague-Dawley rat primary hepatocytes assessed as assessed as glycogen synthase activation after 30 mins
[20] = biological target: Cyclin-dependent kinase 1 (Homo sapiens, UniProt P06493); experiment: Inhibition of human CDC2 using biotin histone H1 peptide substrate after 1 hr by scintillation counting method
Sequence of Cyclin-dependent kinase 1 (P06493 whole entry): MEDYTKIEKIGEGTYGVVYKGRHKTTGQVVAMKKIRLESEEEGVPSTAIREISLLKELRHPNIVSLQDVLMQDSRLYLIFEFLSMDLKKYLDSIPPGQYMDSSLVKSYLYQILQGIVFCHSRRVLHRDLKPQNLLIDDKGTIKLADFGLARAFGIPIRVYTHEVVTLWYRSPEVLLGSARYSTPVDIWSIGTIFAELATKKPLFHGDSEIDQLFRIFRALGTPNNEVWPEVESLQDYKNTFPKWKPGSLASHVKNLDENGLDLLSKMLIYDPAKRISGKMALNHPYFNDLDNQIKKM

[21] = biological target: Insulin receptor (Homo sapiens, UniProt P06213); experiment: Inhibition of human insulin receptor tyrosine kinase after 1 hr by scintillation counting method
[22] = biological target: Glycogen synthase kinase-3 beta (Homo sapiens, UniProt P49841); experiment: Inhibition of human GSK3beta using biotin-CREB peptide substrate after 1 hr by scintillation counting method
Sequence of Glycogen synthase kinase-3 beta (P49841 whole entry): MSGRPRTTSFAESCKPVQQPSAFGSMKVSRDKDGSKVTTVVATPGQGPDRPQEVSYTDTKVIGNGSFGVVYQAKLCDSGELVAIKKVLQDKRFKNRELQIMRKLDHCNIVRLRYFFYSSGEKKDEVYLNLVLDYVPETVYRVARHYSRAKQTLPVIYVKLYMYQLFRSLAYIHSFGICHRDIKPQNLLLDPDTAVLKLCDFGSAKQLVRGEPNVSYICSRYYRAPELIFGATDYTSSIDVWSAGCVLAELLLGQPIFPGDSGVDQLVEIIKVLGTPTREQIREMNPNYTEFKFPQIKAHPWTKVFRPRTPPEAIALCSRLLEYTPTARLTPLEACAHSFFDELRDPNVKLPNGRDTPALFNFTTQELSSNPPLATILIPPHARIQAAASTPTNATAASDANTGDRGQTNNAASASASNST

[23] = biological target: Mitogen-activated protein kinase 1 (Homo sapiens, UniProt P28482); experiment: Inhibition of human ERK2 using myelin basic protein substrate after 1 hr by scintillation counting method
Sequence of Mitogen-activated protein kinase 1 (P28482 whole entry): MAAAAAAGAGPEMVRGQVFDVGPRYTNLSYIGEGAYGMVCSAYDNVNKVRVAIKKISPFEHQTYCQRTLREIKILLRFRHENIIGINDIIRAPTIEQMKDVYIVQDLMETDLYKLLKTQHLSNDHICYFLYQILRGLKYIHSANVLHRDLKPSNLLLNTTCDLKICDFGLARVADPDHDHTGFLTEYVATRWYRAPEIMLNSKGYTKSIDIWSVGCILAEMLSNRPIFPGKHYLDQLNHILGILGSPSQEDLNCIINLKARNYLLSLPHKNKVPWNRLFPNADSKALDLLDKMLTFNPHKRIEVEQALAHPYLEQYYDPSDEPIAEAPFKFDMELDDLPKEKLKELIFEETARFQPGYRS

[24] = Inhibition of human DNA-dependent protein kinase using PI as substrate after 1 hr by scintillation counting method
[25] = biological target: RAC-alpha serine/threonine-protein kinase (Homo sapiens, UniProt P31749); experiment: Inhibition of human AKT1/PKB using phospho-AKT peptide substrate after 1 hr by scintillation counting method
Sequence of RAC-alpha serine/threonine-protein kinase (P31749 whole entry, canonical isoform): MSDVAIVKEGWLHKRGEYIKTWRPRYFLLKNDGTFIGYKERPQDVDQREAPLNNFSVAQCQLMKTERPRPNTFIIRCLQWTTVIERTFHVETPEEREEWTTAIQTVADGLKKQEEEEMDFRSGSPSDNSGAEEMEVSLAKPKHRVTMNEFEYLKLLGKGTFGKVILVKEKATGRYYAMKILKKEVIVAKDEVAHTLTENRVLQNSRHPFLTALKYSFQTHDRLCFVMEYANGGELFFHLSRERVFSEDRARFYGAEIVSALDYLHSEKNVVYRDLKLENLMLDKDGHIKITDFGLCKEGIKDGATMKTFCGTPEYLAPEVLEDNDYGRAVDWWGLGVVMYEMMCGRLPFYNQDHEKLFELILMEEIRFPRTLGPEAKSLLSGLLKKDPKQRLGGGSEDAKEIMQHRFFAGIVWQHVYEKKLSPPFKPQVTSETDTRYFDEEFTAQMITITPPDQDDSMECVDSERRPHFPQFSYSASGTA

[26] = biological target: Casein kinase I isoform epsilon (Homo sapiens, UniProt P49674); experiment: Inhibition of human CK1epsilon using biotin peptide substrate after 1 hr by scintillation counting method
Sequence of Casein kinase I isoform epsilon (P49674 whole entry, canonical isoform): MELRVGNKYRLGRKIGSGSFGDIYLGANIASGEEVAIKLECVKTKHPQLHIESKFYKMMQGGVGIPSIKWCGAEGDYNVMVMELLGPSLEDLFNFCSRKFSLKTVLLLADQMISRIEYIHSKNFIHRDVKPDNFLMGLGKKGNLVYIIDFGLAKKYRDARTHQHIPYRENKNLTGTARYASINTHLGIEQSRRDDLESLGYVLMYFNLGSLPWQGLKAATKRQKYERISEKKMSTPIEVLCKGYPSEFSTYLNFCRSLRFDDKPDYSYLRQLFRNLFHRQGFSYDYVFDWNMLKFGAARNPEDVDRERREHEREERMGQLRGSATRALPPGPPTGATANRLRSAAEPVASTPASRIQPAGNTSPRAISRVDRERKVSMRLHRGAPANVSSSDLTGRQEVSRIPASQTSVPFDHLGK

SMILES | concentration at 20 min ([3]; plasma) [ng/mL] | IC50 [4] [nM] | EC50 [6] [nM] | half-life [7] [min] | half-life [8] [min] | also measured
Nc1nc(NCCNc2ncc(-c3ncc[nH]3)c(-c3ccc(F)cc3C(F)(F)F)n2)ccc1[N+](=O)[O-] |  | 13 | 3300 | > 30 | > 30 | 
Nc1nc(NCCNc2ncc(-c3ncc[nH]3)c(-c3cc(F)c(F)cc3F)n2)ccc1[N+](=O)[O-] |  | 38 | 6880 | > 30 | > 30 | 
Cc1c(C)c2c(c(C)c1O)CCC(C)(COc1ccc(CC3SC(=O)NC3=O)cc1)O2 (stereo not drawn) [TROGLITAZONE] |  |  |  |  |  | Time [9]: <=2 weeks
CN(C)C(=N)NC(=N)N [METFORMIN] |  |  |  |  |  | Time [9]: <=2 weeks
N#Cc1ccc(-c2nc(NCCNc3ccc([N+](=O)[O-])cn3)ncc2-c2ncc[nH]2)cc1 | 1000 | 19 | 5000 |  |  | 
N#Cc1ccc(NCCNc2ncc(-n3ccnc3)c(-c3ccc(Cl)cc3Cl)n2)nc1 | 13000 | 25 | 790 |  |  | 
Cc1cc(Cl)ccc1-c1nc(NCCNc2ccc([N+](=O)[O-])c(N)n2)ncc1-c1ncc[nH]1 |  | 19 | 810 | > 30 | > 30 | 
Nc1nc(NCCNc2ncc(-c3ncc[nH]3)c(-c3cc(F)c(Cl)cc3Cl)n2)ccc1[N+](=O)[O-] |  | 13 | 2280 | > 30 | > 30 | 
Nc1nc(NCCNc2ncc(-c3ncc[nH]3)c(-c3ccc(C(F)(F)F)cc3)n2)ccc1[N+](=O)[O-] |  | 51 | 5920 | > 30 | > 30 | 
Nc1nc(NCCNc2ncc(-c3ncc[nH]3)c(-c3cc(F)c(Cl)cc3F)n2)ccc1[N+](=O)[O-] |  | 19 | 2190 | > 30 | > 30 | 
FC(F)(F)c1ccc(NCCNc2ncc(-c3ncc[nH]3)c(-c3ccc(Cl)cc3Cl)n2)nc1 |  | 35 | 1240 | > 30 | > 30 | 
Nc1nc(NCCNc2ncc(-n3ccnc3)c(-c3ccc(Cl)cc3Cl)n2)ccc1[N+](=O)[O-] |  | 1 | 80 |  |  | IC50 [11]: > 2000 nM; IC50 [12]: > 5000 nM; IC50 [13]: > 5000 nM; concentration at 20 min ([3]; in vivo): 7000 ng/mL; IC50 [14]: > 1000 nM; IC50 [15]: 7 nM; IC50 [16]: > 5000 nM; IC50 [17]: > 2000 nM; IC50 [18]: > 10000 nM; EC50 [19]: 100 nM; IC50 [20]: 4000 nM; IC50 [21]: > 2000 nM; IC50 [22]: 0.6 nM; IC50 [23]: > 10000 nM; IC50 [24]: > 10000 nM; IC50 [25]: > 5000 nM; IC50 [26]: > 5000 nM
Nc1nc(NCCNc2ncc(-c3ncc[nH]3)c(-c3cc(F)ccc3F)n2)ccc1[N+](=O)[O-] |  | 47 | 3000 | > 30 | > 30 | 
Nc1nc(NCCNc2ncc(-c3ncc[nH]3)c(-c3ccc(Cl)cc3)n2)ccc1[N+](=O)[O-] |  | 31 | 2500 | > 30 | > 30 | 

More lines, main results first:

concentration at 20 min ([3]; plasma) [ng/mL] | IC50 [4] [nM] | EC50 [6] [nM] | half-life [7] [min] | half-life [8] [min] | SMILES | also measured
10000 | 2 | 120 |  |  | Cc1c[nH]c(-c2cnc(NCCNc3ccc([N+](=O)[O-])c(N)n3)nc2-c2ccc(Cl)cc2Cl)n1 | bioavailability [1]: 7%; half-life [2]: 58 min; Activity [5]: 24%
 | 12 | 730 | > 30 | > 30 | Nc1nc(NCCNc2ncc(-c3ncc[nH]3)c(-c3ccccc3Cl)n2)ccc1[N+](=O)[O-] | 
1000 | 10 | 290 |  |  | Nc1cnc(NCCNc2ccc([N+](=O)[O-])c(N)n2)nc1-c1ccc(Cl)cc1Cl | 
 | 4 | 50 | > 30 | > 30 | Cc1ccc(-c2nc(NCCNc3ccc([N+](=O)[O-])c(N)n3)ncc2-c2ncc[nH]2)c(Br)c1 | 
13000 | 6 | 260 | > 30 | > 30 | Nc1nc(NCCNc2ncc(-c3ncc[nH]3)c(-c3ccc(Cl)cc3Br)n2)ccc1[N+](=O)[O-] | 
 | 5 | 1020 | > 30 | > 30 | Nc1nc(NCCNc2ncc(-c3ncc[nH]3)c(-c3ccc(Cl)cc3F)n2)ccc1[N+](=O)[O-] | 
3000 | 6 | 50 |  |  | CN1CCN(c2cnc(NCCNc3ccc([N+](=O)[O-])c(N)n3)nc2-c2ccc(Cl)cc2Cl)CC1 | 
 | 7 | 420 | > 30 | > 30 | Nc1nc(NCCNc2ncc(-c3ncc[nH]3)c(-c3ccc(F)cc3Cl)n2)ccc1[N+](=O)[O-] | 
12000 | 7 | 150 |  |  | Nc1nc(NCCNc2ncc(CO)c(-c3ccc(Cl)cc3Cl)n2)ccc1[N+](=O)[O-] | 
 | 4 | 430 | > 30 | > 30 | Nc1nc(NCCNc2ncc(-c3ncc[nH]3)c(-c3ccc(Br)cc3Cl)n2)ccc1[N+](=O)[O-] | 
 | 9 | 5650 | > 30 | > 30 | Nc1nc(NCCNc2ncc(-c3ncc[nH]3)c(-c3ccc(F)cc3F)n2)ccc1[N+](=O)[O-] | 
19000 | 8 | 290 |  |  | Cc1c[nH]c(-c2cnc(NCCNc3ccc([N+](=O)[O-])cn3)nc2-c2ccc(Cl)cc2Cl)n1 | 
 | 7 | 240 | > 30 | > 30 | Nc1nc(NCCNc2ncc(-c3ncc[nH]3)c(-c3ccccc3Br)n2)ccc1[N+](=O)[O-] | 
4000 | 4 | 30 |  |  | CN1CCN(c2cnc(NCCNc3ccc([N+](=O)[O-])c(N)n3)nc2-c2ccc(Cl)cc2Cl)C(=O)C1 | 
 | 7 | > 10000 | > 30 | > 30 | N#Cc1ccc(-c2nc(NCCNc3ccc([N+](=O)[O-])c(N)n3)ncc2-c2ncc[nH]2)cc1 | 
97000 | 4 | 370 | > 30 | > 30 | O=[N+]([O-])c1ccc(NCCNc2ncc(-c3ncc[nH]3)c(-c3ccc(Cl)cc3Cl)n2)nc1 | bioavailability [1]: 33%; half-life [2]: 143 min; Activity [5]: 29%
1000 | 7 | 70 |  |  | Nc1nc(NCCNc2ncc(N3CCOCC3)c(-c3ccc(Cl)cc3Cl)n2)ccc1[N+](=O)[O-] | 
29000 | 4 | 510 | > 30 | > 30 | N#Cc1ccc(NCCNc2ncc(-c3ncc[nH]3)c(-c3ccc(Cl)cc3Cl)n2)nc1 | bioavailability [1]: 21%; half-life [2]: 52 min; half-life [10]: 33 min; Activity [5]: 18%
5000 | 11 | 1300 |  |  | N#Cc1ccc(-c2nc(NCCNc3ccc([N+](=O)[O-])cn3)ncc2-n2ccnc2)cc1 | 
 | 4 | 220 | > 30 | > 30 | Nc1nc(NCCNc2ncc(-c3ncc[nH]3)c(-c3ccc(F)cc3Br)n2)ccc1[N+](=O)[O-] | 
